Key:
[1] = Cytotoxicity against mouse PMA ionomycin-stimulated lymphocytes; type: functional
Summary of the method: (§1)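 Growth-inhibition assay on cultured cells, reported as IC50. […] used primary mouse lymphocytes, either PMA/ionomycin-stimulated or in a mixed lymphocyte reaction. C2C12 are nontransformed mouse myoblasts. BAE are primary bovine aortic endothelial cells.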

N1E-115 = experiment: Cytotoxicity against N1E-115 cell line (mouse neuroblastoma cells); type: functional, cell-based; summary of the method: as §1
Jurkat = experiment: Cytotoxicity against Jurkat cell line (human T-cell leukemia cells); type: functional, cell-based; summary of the method: as §1
[2] = Cytotoxicity against BAE cell line (bovine aortic endothelial cells); type: functional, cell-based; details: Bos taurus; summary of the method: as §1
EL4 [3] = experiment: Cytotoxicity against mouse thymoma cells (EL-4 cell lines); type: functional, cell-based; summary of the method: as §1
Mus musculus = species on record: Mus musculus; experiment: Cytotoxicity against mouse mixed lymphocyte reaction; type: functional; summary of the method: as §1
[4] = Cytotoxicity against C2C12 cell line (mouse myoblast cells); type: functional, cell-based; summary of the method: as §1
P388 [5] = experiment: Cytotoxicity against P-388 cell line (mouse T-cell leukemia cells); type: functional, cell-based; summary of the method: as §1
P388 [6] = experiment: Cytotoxicity against P-388 cell line (mouse T-cell leukemia); type: functional, cell-based
Summary of the method: (§2)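 Cell proliferation inhibition measured in cultured cells; value reported as IC50.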

EL4 [7] = experiment: Cytotoxicity against EL-4 cell line (mouse thymoma); type: functional, cell-based; summary of the method: as §2
EL4 [8] = experiment: Cytotoxicity against EL-4 cell line (mouse thymoma cells); type: functional, cell-based; summary of the method: as §1

Compound: CCCCCCCC(=O)N(C)[C@@H](CC(C)C)C(=O)N[C@H](C(=O)N(C)[C@H](C(=O)N1C[C@@H](O)C[C@H]1C(=O)N1C(=O)C=C[C@@H]1C)C(C)C)C(C)OC(C)=O (some centres undefined)
- IC50 [1]: 0.0303 µM
- IC50 (N1E-115): 0.0359 µM
- IC50 (Jurkat): 0.0394 µM
- IC50 [2]: 0.0367 µM
- IC50 (EL4 [3]): 0.0456 µM
- IC50 (Mus musculus): 0.0328 µM
- IC50 [4]: 0.0434 µM
- IC50 (P388 [5]): 0.0667 µM

Compound: CC(=O)OC(C)[C@H](NC(=O)[C@H](CC(C)C)N(C)C(=O)CCOCCOCCOCCOCCNC(=O)CCCC[C@@H]1SC[C@@H]2NC(=O)N[C@@H]21)C(=O)N(C)[C@H](C(=O)N1C[C@@H](O)C[C@H]1C(=O)N1C(=O)C=C[C@@H]1C)C(C)C (some centres undefined)
- IC50 (P388 [6]): 10 µM
- IC50 (EL4 [7]): 10 µM

Compound: CCCCCCCC(=O)N(C)[C@@H](CC(C)C)C(=O)N[C@H](C(=O)N(C)[C@H](C(=O)N1C[C@@H](O)C[C@H]1C(=O)N1C(=O)C=C[C@H]1C)C(C)C)C(C)OC(C)=O (some centres undefined)
- IC50 (EL4 [8]): 6 µM
- IC50 (P388 [5]): 7 µM

Compound: CCCCCCCC(=O)N(C)[C@@H](CC(C)C)C(=O)N[C@H](C(=O)N(C)[C@H](C(=O)N1CCC[C@H]1C(=O)N1C(=O)C=C[C@@H]1C)C(C)C)C(C)OC(C)=O (some centres undefined)
- IC50 (EL4 [8]): 6 µM
- IC50 (P388 [5]): 5 µM
